Test results reported in article PMC3063487 (Bioconjugate chemistry, 2011).
“And” between values parts separate entries of the source, which are not always exact repeats. Equal values may be shown once. “Also recorded” adds a separate entry of the source.

Columns and labels:
murine primary BMDM = assay: In vitro cytokine induction in bone marrow derived macrophages; format: cell-based, mouse (C57BL/6); settings: for EC50: Mus musculus, BMDM, 18 h, read-out: EC50 BMDM; for Imax BMDM (IL-6 ng/ml): maximum level of IL-6 induction, 18 hours
Summary of the method: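 Bone marrow-derived macrophages from C57BL/6 mice at 5×10^4 cells per well. Cells were given serially diluted test compound, from 50–100 mM DMSO stocks, for 18 h at 37°C, 5% CO2. Supernatant IL-6 was measured by ELISA, detection limit 15 pg/mL. Curves were fitted by nonlinear regression to give EC50 and maximal IL-6 induction. Representative of two independent experiments.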

NFκB-bla Raw 264.7 cells = assay: In vitro NFkB activation using NFκB-bla Raw 264.7 cells; format: cell-based, murine; settings: Mus musculus, RAW264.7, 16 h; for EC50: read-out: EC50 NFkB-RAW; for maximal fold induction: read-out: Imax NFkB-RAW (RR)
Summary of the method: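 NFκB-bla RAW 264.7 cells at 5×10^4 per well in OptiMEM with 0.5% dialyzed FBS, 0.1 mM non-essential amino acids, 1 mM pyruvate, 10 mM HEPES pH 7.3 and penicillin/streptomycin. Test compound came from 10 or 50 mM DMSO stocks, was serially diluted in DMSO, then in medium.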

C57BL/6 mice = assay: Pharmacodynamic; format: in vivo, mouse (C57BL/6); settings: 200 nmol i.v., all time points analyzed
Summary of the method: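 Female C57BL/6 mice, 5 per group, received 200 nmol test compound intravenously. Sera were collected 2, 4, 6, 24 and 48 h after injection and held at −20°C. IL-6 and TNF-α were measured by Luminex bead assay, with detection limits of 5 and 10 pg/mL. Means ± SEM of five mice were compared with vehicle and unconjugated ligand by one-way ANOVA with Bonferroni post hoc test.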

human B cells = assay: Human B cell proliferation; format: cell-based; settings: human PBMC, four days
Summary of the method: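 Human PBMC from blood-bank buffy coats, from three donors. Cells were labelled with 10 μM CFSE in saline for 10 min, washed, then exposed to 1 or 10 μM test compound for four days. Cells were surface-stained for CD19. Proliferation of the CD19-gated B cells was scored by flow cytometry as CFSE dilution. Representative of two independent experiments.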

Pharmacokinetic = format: in vivo, mouse (C57BL/6); settings: for AUC: C57BL/6, mouse, iv, 500 nmol
[1] = Solubility study in deionized water; settings: for Water Solubility: saturated solution in deionized water, osmometer
Protein binding assay = format: in vitro ADME; settings: bovine, dialyzed fetal bovine serum
dialyzed serum proteins = assay: Protein binding assay; format: in vitro ADME; settings: rapid equilibrium dialysis, dialyzed fetal bovine serum, UV 282 nm
human PBMC = assay: Cytokine induction by human PBMC; format: cell-based; settings: 1 or 10 μM, 18 hours

EC50 (murine primary BMDM) [µM]	EC50 (NFκB-bla Raw 264.7 cells) [µM]	AUC (Pharmacokinetic; serum) [µM·h]	Water Solubility [1]	AUC (Pharmacokinetic; in vivo) [µM·h]	Water solubility (in words) ([1]; deionized water)	fraction unbound (Protein binding assay)	Protein Binding (%) (dialyzed serum proteins)	Compound	Imax BMDM (IL-6 ng/ml) (murine primary BMDM) [ng/mL]	maximal fold induction (NFκB-bla Raw 264.7 cells)	Serum cytokine levels (IL-6, TNF-α) compared to 1V136 (C57BL/6 mice)	B cell proliferation (human B cells; 1 and 10 μM, three donors)	B cell proliferation (human B cells; 1 μM)	Cytokine induction (IL-6, TNF-α) in human PBMC (in words) (human PBMC)	Maximum serum concentration compared to 1V136 (Pharmacokinetic; C57BL/6 mice, i.v. 500 nmol)
4.42 ± 1.18	2.67 ± 0.75	–	–	–	–	–	–	COCCOc1nc(N)c2nc(O)n(Cc3ccc(C(=O)NCCOCCOCCOCCOCCOCCOCCOCCOCCOCCOCCn4cc(CCC(=O)O)nn4)cc3)c2n1 [Compound 2b, 3-(1-(1-(4-((6-amino-8-hydroxy-2-(2-methoxyethoxy)-9H-purin-9-yl)methyl)phenyl)-1-oxo-5,8,11,14,17,20,23,26,29,32-decaoxa-2-azatetratriacontan-34-yl)-1H-1,2,3-triazol-4-yl)propanoic acid]	2.79 ± 0.47	3.15 ± 0.23	significantly less cytokine levels; also recorded: minimum induction of proinflammatory cytokines	minimally induced proliferation; also recorded: undetectable	–	–	–
10.6 ± 1.74	4.99 ± 0.7	5.93	240 mOsm/kg and 240 ± 10 mOsm/kg	–	–	–	–	COCCOc1nc(N)c2nc(O)n(Cc3ccc(C(=O)NCCOCCOCCOCCOCCOCCOCCn4cc(CCC(=O)O)nn4)cc3)c2n1 [Compound 1b, 3-(1-(1-(4-((6-amino-8-hydroxy-2-(2-methoxyethoxy)-9H-purin-9-yl)methyl)phenyl)-1-oxo-5,8,11,14,17,20-hexaoxa-2-azadocosan-22-yl)-1H-1,2,3-triazol-4-yl)propanoic acid]	2.46 ± 0.36	3.04 ± 0.23	significantly less cytokine levels; also recorded: minimum induction of proinflammatory cytokines	minimally induced proliferation; also recorded: undetectable	–	–	–
0.36 ± 0.09	0.08 ± 0.01	–	–	1.62	highly insoluble in aqueous solution	0.332	–	COCCOc1nc(N)c2nc(O)n(Cc3ccccc3)c2n1 [Compound 1V136, 9-benzyl-8-hydroxy-2-(2-methoxyethoxy) adenine, reference compound]	3.32 ± 0.54	3.56 ± 0.38	–	–	induced strong B cell proliferation	–	–
–	–	–	35 ±1 mOsm/kg	–	–	–	–	COCCOc1nc(N)c2[nH]c(=O)n(Cc3ccc(C(=O)O)cc3)c2n1 [Compound 1V209, 4-{[6-Amino-2-(2-methoxyethoxy)-8-oxo-7H-purin-9(8H)-yl]methyl}benzoic Acid]	–	–	–	–	–	–	–
2.24 ± 0.33	1.16 ± 0.39	–	–	–	–	–	57.6 ± 1.2	COCCOc1nc(N)c2nc(O)n(Cc3ccc(C(=O)NCCOCCOCCOCCOCCOCCOCCOCCOCCOCCOCCN)cc3)c2n1 [Compound 2c, 4-((6-amino-8-hydroxy-2-(2-methoxyethoxy)-9H-purin-9-yl)methyl)-N-(32-amino-3,6,9,12,15,18,21,24,27,30-decaoxadotriacontyl)benzamide]	2.89 ± 0.49	3.23 ± 0.27	minimum induction of proinflammatory cytokines	–	–	higher potencies than the corresponding compounds with carboxyl-terminals	–
6.93 ± 3.54	5.91 ± 1.33	–	–	–	–	–	–	COCCOc1nc(N)c2nc(O)n(Cc3ccc(C(=O)NCCOCCOCCOCCOCCOCCOCCOCCOCCOCCOCCN=[N+]=[N-])cc3)c2n1 [Compound 2a, 4-((6-amino-8-hydroxy-2-(2-methoxyethoxy)-9H-purin-9-yl)methyl)-N-(32-azido-3,6,9,12,15,18,21,24,27,30-decaoxadotriacontyl)benzamide]	2.72 ± 0.34	3.55 ± 0.14	minimum induction of proinflammatory cytokines	–	–	–	–
1.79 ± 0.77	0.9 ± 0.29	41.4	–	–	–	–	79.5 ± 1.35	COCCOc1nc(N)c2nc(O)n(Cc3ccc(C(=O)NCCOCCOCCOCCOCCOCCOCCOCCOCCOCCOCCOCCOCCOCCOCCOCCOCCOCCOCCOCCN)cc3)c2n1 [Compound 3, 4-((6-amino-8-hydroxy-2-(2-methoxyethoxy)-9H-purin-9-yl)methyl)-N-(59-amino-3,6,9,12,15,18,21,24,27,30,33,36,39,42,45,48,51,54,57-nonadecaoxanonapentacontyl)benzamide]	4.10 ± 1.33	3.58 ± 0.58	–	induced B cell proliferation only at 10 μM	–	–	significantly higher maximum serum concentrations
3.9 ± 1.06	1.19 ± 0.2	–	–	–	–	–	51.3 ±6.4	COCCOc1nc(N)c2nc(O)n(Cc3ccc(C(=O)NCCOCCOCCOCCOCCOCCOCCN)cc3)c2n1 [Compound 1c, 4-((6-amino-8-hydroxy-2-(2-methoxyethoxy)-9H-purin-9-yl)methyl)-N-(20-amino-3,6,9,12,15,18-hexaoxaicosyl)benzamide]	5.19 ± 1.96	3.27 ± 0.39	significantly less cytokine levels; also recorded: minimum induction of proinflammatory cytokines	–	–	higher potencies than the corresponding compounds with carboxyl-terminals	–
8.18 ± 1.91	4.13 ± 0.97	–	–	–	–	–	–	COCCOc1nc(N)c2nc(O)n(Cc3ccc(C(=O)NCCOCCOCCOCCOCCOCCOCCN=[N+]=[N-])cc3)c2n1 [Compound 1a, 4-((6-amino-8-hydroxy-2-(2-methoxyethoxy)-9H-purin-9-yl)methyl)-N-(20-azido-3,6,9,12,15,18-hexaoxaicosyl)benzamide]	2.60 ± 0.49	2.9 ± 0.06	minimum induction of proinflammatory cytokines	–	–	–	–
